According to ChEMBL document CHEMBL4376814, “Novel cyclin-dependent kinase 9 (CDK9) inhibitor with suppression of cancer stemness activity against non-small-cell lung cancer” (Eur J Med Chem, 2019):
The source made the active and inactive calls. The calls are words filed in the database; no cut-off is given here.

Key:
[1] = target: Serine/threonine-protein kinase Nek1 (Homo sapiens) (UniProt Q96PY6); assay: Inhibition of recombinant human NEK1 (1 to 505 residues) at 1 uM using RLGRDKYKTLRQIRQ as substrate measured after 40 mins in presence of [gamma33P]ATP by scintillation counting method relative to control
Chain of Serine/threonine-protein kinase Nek1 (Homo sapiens) (Q96PY6 whole entry, the tested form may be a part): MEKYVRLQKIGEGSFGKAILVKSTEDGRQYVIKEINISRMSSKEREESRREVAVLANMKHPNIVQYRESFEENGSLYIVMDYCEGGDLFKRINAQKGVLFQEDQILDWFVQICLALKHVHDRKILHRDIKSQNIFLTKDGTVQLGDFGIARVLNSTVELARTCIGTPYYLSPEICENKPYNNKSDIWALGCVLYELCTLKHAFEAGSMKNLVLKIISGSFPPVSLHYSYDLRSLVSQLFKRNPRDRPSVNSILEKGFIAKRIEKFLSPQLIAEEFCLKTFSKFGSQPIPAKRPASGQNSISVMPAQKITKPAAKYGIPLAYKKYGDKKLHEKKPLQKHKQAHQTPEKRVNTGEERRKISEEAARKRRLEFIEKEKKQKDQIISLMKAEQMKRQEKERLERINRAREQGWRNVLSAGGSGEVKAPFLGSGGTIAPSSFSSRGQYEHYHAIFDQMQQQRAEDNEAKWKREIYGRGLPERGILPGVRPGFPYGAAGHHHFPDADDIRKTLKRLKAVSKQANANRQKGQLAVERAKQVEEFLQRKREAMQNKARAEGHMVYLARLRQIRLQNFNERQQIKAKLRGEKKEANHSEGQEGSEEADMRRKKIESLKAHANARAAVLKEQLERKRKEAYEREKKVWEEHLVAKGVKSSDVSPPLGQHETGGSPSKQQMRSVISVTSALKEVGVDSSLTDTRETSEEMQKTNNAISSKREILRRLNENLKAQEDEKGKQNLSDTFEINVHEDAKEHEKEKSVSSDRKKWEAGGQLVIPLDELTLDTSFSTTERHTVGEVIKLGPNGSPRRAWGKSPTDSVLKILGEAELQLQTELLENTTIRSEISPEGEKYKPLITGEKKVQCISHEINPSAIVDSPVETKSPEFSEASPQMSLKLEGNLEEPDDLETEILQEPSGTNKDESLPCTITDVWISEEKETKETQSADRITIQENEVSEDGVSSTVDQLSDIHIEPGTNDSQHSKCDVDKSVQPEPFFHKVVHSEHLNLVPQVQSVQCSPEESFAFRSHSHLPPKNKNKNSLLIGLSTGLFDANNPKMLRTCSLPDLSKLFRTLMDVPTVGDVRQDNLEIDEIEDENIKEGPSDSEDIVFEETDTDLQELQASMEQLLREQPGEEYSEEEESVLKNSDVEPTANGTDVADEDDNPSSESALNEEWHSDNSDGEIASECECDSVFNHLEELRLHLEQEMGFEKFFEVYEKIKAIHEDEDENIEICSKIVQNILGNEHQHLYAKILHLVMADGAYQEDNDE

[2] = target: Fibroblast growth factor receptor 3 (Homo sapiens) (UniProt P22607); assay: Inhibition of recombinant human FGFR3 (447 to 761 residues) at 1 uM using poly(Glu, Tyr) 4:1 as substrate measured after 40 mins in presence of [gamma33P]ATP by scintillation counting method relative to control
Chain of Fibroblast growth factor receptor 3 (Homo sapiens) (P22607 23-806 limits assumed): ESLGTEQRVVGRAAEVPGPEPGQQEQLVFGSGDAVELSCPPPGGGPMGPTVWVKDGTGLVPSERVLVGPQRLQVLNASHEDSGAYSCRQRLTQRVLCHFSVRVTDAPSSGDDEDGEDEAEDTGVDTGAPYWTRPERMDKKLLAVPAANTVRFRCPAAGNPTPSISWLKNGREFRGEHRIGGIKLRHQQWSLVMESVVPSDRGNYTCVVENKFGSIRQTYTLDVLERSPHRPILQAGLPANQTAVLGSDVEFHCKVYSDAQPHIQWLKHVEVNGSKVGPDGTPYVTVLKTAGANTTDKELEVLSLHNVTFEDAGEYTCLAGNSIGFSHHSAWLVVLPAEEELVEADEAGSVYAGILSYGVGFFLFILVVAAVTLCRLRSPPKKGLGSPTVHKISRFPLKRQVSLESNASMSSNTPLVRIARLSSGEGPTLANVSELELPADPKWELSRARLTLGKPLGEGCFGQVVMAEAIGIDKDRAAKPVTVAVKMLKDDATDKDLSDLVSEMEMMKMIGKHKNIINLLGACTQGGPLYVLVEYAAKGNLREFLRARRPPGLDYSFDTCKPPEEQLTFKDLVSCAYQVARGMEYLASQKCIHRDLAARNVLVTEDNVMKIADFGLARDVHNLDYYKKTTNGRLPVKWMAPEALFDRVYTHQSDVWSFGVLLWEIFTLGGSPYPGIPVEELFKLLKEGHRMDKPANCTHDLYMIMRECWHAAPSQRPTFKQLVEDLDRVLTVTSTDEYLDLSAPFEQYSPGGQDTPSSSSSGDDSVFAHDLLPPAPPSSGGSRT

[3] = target: Receptor-interacting serine/threonine-protein kinase 1 (Homo sapiens) (UniProt Q13546); assay: Inhibition of human RIPK1 (8 to 322 residues) at 1 uM using myelin basic protein as substrate measured after 120 mins in presence of [gamma33P]ATP by scintillation counting method relative to control
Summary of the method: (§1)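 Percent inhibition of kinase activity at a single compound concentration, measured by the outsourced Eurofins KinaseProfiler panel. Values are the mean of two independent experiments.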

[4] = target: Activin receptor type-1-like (Homo sapiens) (UniProt P37023); assay: Inhibition of recombinant human ALK1 (142 to end residues) at 1 uM using casein as substrate measured after 40 mins in presence of [gamma33P]ATP by scintillation counting method relative to control
[5] = target: Cyclin-dependent kinase 9 (Homo sapiens) (UniProt P50750); settings: A549, 0.25 uM
[6] = target: Tyrosine-protein kinase Lyn (Homo sapiens) (UniProt P07948); assay: Inhibition of recombinant full-length human LYN at 1 uM using poly(Glu, Tyr) 4:1 as substrate measured after 40 mins in presence of [gamma33P]ATP by scintillation counting method relative to control
[7] = target: Ribosomal protein S6 kinase alpha-2 (Homo sapiens) (UniProt Q15349); assay: Inhibition of human Rsk2 (2 to end residues) at 1 uM using KKKNRTLSVA as substrate measured after 40 mins in presence of [gamma33P]ATP by scintillation counting method relative to control; summary of the method: as §1
[8] = target: Serine/threonine-protein kinase MAK (Homo sapiens) (UniProt P20794); assay: Inhibition of recombinant full-length human MAK at 1 uM using RRRFRPASPLRGPPK as substrate measured after 120 mins in presence of [gamma33P]ATP by scintillation counting method relative to control
[9] = test system: CDK18/Cyclin Y (Homo sapiens), Q07002+Q8ND76 [T166M]; assay: Inhibition of recombinant full length human cyclinY/CDK18 T166M mutant at 1 uM using YRRAAVPPSPSLS as substrate measured after 40 mins in presence of [gamma33P]ATP by scintillation counting method relative to control; type: protein-complex assay
Summary of the method: (§2)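 Single-point inhibition at 1 µM was measured in the Eurofins KinaseProfiler panel. Values are the mean of two independent experiments.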

[10] = target: Protein kinase C iota type (Homo sapiens) (UniProt P41743); assay: Inhibition of recombinant full-length human PKCiota at 1 uM using ERMRPRKRQGSVRRRV as substrate measured after 40 mins in presence of [gamma33P]ATP by scintillation counting method relative to control
Chain of Protein kinase C iota type (Homo sapiens) (P41743 whole entry): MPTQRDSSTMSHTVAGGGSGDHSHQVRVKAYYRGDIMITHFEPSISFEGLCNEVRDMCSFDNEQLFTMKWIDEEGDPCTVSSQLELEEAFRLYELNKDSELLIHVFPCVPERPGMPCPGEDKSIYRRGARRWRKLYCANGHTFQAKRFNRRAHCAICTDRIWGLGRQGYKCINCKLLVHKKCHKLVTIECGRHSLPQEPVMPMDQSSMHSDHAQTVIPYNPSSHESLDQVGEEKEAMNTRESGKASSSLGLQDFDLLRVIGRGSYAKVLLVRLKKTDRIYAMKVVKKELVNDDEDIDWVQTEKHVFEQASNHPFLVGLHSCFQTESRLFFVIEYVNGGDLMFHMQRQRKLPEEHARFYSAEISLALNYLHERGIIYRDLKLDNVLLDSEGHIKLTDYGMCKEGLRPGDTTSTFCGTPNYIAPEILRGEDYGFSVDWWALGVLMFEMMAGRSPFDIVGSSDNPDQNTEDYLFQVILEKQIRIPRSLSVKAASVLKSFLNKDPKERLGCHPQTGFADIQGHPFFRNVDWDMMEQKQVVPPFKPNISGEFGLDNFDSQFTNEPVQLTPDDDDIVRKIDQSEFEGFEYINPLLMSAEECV

[11] = target: Serine/threonine-protein kinase Chk2 (Homo sapiens) (UniProt O96017); assay: Inhibition of recombinant human CHK2 (5 to end residues) at 1 uM using KKKVSRSGLYRSPSMPENLNRPR as substrate measured after 40 mins in presence of [gamma33P]ATP by scintillation counting method relative to control; summary of the method: as §2
[12] = target: Focal adhesion kinase 1 (Homo sapiens) (UniProt Q05397); assay: Inhibition of recombinant human FAK (411 to 686 residues) at 1 uM using EEEEYEEEEEEYYIIEEEEEEYEEEEEEYYEEEEEEKKKK as substrate measured after 40 mins in presence of [gamma33P]ATP by scintillation counting method relative to control
Chain of Focal adhesion kinase 1 (Homo sapiens) (Q05397 2-1052 limits assumed): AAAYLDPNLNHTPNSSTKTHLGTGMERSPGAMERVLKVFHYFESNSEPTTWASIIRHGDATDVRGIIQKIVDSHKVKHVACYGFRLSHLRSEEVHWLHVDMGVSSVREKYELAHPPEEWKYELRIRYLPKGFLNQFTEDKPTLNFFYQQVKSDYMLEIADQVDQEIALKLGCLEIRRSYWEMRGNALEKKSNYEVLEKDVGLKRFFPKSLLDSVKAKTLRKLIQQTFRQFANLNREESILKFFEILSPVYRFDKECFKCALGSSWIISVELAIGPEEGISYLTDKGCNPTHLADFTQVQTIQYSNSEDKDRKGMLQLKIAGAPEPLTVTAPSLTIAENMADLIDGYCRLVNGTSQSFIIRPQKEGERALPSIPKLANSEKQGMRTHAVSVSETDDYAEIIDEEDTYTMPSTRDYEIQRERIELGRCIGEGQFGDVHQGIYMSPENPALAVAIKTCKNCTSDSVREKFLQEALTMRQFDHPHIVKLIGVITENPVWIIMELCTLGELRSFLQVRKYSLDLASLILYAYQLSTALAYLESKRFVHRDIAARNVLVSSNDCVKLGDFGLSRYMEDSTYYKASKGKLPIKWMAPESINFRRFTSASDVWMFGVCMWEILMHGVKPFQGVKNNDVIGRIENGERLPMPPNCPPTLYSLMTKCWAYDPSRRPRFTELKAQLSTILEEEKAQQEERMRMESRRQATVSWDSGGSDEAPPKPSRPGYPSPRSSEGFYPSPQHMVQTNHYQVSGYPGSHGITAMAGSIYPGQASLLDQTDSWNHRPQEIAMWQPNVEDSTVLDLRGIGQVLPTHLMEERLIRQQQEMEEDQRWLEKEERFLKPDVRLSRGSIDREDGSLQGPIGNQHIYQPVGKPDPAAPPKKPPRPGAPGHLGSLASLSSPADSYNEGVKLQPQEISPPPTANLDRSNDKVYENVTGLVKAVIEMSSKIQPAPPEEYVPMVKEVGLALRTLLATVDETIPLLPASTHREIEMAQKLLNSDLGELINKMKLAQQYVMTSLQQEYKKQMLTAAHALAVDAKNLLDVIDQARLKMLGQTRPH

[13] = target: Leukocyte tyrosine kinase receptor (Homo sapiens) (UniProt P29376); assay: Inhibition of recombinant human LTK (450 to end residues) at 1 uM using GEEPLYWSFPAKKK as substrate measured after 40 mins in presence of [gamma33P]ATP by scintillation counting method relative to control
Chain of Leukocyte tyrosine kinase receptor (Homo sapiens) (P29376 whole entry, the tested form may be a part): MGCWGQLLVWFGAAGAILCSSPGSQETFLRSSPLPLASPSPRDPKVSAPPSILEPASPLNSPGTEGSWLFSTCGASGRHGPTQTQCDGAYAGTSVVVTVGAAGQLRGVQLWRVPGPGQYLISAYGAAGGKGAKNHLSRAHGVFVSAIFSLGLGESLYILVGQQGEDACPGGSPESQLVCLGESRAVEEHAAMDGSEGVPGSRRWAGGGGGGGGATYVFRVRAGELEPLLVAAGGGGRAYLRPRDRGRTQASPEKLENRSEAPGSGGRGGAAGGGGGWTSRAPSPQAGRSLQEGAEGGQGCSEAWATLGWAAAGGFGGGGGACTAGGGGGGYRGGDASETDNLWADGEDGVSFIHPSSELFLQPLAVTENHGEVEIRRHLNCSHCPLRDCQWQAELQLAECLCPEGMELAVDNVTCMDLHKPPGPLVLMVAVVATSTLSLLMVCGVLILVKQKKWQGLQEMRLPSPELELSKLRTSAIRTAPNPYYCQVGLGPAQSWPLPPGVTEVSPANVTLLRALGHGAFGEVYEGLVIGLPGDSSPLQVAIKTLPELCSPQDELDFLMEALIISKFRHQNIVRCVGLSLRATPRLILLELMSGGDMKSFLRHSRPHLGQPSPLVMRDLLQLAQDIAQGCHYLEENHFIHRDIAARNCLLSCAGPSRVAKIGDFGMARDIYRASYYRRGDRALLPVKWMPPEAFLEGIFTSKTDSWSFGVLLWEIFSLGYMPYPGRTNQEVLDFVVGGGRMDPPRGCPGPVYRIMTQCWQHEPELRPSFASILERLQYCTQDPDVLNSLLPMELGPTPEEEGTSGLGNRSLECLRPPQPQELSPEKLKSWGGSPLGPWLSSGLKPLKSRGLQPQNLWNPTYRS

[14] = target: Serine/threonine-protein kinase ICK (Homo sapiens) (UniProt Q9UPZ9); assay: Inhibition of recombinant human ICK (1 to 312 residues) at 1 uM using RRRFRPASPLRGPPK as substrate measured after 40 mins in presence of [gamma33P]ATP by scintillation counting method relative to control
[15] = target: Rhodopsin kinase GRK7 (Homo sapiens) (UniProt Q8WTQ7); assay: Inhibition of recombinant full-length human GRK7 at 1 uM using casein as substrate measured after 40 mins in presence of [gamma33P]ATP by scintillation counting method relative to control
[16] = target: Epidermal growth factor receptor (Homo sapiens) (UniProt P00533); assay: Inhibition of recombinant human EGFR (696 to end residues) at 1 uM using poly (Glu,Tyr) 4:1 as substrate incubated for 40 mins in presence of [gamma-33P]ATP at Km concentration by radiometric assay relative to control
[17] = test system: Angiopoietin-1 receptor (Homo sapiens), Q02763 [Q939H,Q940H]; assay: Inhibition of human Tie2 Q939H/Q940H mutant (771 to end residues) at 1 uM using poly(Glu, Tyr) 4:1 as substrate measured after 40 mins in presence of [gamma33P]ATP by scintillation counting method relative to control; summary of the method: as §2
[18] = target: Activin receptor type-1B (Homo sapiens) (UniProt P36896); assay: Inhibition of recombinant human ALK4 (150 to end residues) at 1 uM using casein as substrate measured after 40 mins in presence of [gamma33P]ATP by scintillation counting method relative to control
[19] = test system: Mast/stem cell growth factor receptor Kit (Homo sapiens), P10721 [D816V]; assay: Inhibition of recombinant human cKit (544 to end residues) D816V mutant at 1 uM using poly(Glu, Tyr) 4:1 as substrate measured after 40 mins in presence of [gamma33P]ATP by scintillation counting method relative to control; summary of the method: as §2
[20] = target: Tyrosine-protein kinase Lck (Homo sapiens) (UniProt P06239); assay: Inhibition of recombinant full-length human LCK at 1 uM using Cdc2 peptide as substrate measured after 40 mins in presence of [gamma33P]ATP by scintillation counting method relative to control
Chain of Tyrosine-protein kinase Lck (Homo sapiens) (P06239 2-509 limits assumed): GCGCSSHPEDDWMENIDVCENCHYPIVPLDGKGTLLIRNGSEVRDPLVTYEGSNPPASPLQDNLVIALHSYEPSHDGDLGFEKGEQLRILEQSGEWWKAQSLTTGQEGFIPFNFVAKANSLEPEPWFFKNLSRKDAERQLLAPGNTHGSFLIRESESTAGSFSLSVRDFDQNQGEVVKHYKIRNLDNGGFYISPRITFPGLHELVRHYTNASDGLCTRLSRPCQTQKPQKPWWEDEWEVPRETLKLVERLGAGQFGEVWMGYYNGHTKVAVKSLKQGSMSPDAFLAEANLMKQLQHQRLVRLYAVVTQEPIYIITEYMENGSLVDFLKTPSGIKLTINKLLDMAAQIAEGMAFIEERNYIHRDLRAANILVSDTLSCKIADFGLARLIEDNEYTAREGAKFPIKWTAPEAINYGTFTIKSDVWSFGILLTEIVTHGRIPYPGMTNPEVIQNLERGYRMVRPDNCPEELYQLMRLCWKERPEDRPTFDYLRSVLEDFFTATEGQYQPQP

[21] = target: Eukaryotic translation initiation factor 2-alpha kinase 3 (Homo sapiens) (UniProt Q9NZJ5); assay: Inhibition of recombinant human PEK (536 to end residues) at 1 uM using RSRSRSRSRSRSR as substrate measured after 40 mins in presence of [gamma33P]ATP by scintillation counting method relative to control
[22] = target: Protein kinase C epsilon type (Homo sapiens) (UniProt Q02156); assay: Inhibition of recombinant human PKCepsilon (2 to end residues) at 1 uM using ERMRPRKRQGSVRRRV as substrate measured after 40 mins in presence of [gamma33P]ATP by scintillation counting method relative to control

Compound: CN(C)C(=O)c1cc2cnc(Nc3ccc(NC(=O)CCCCCCCN=C=S)cc3)nc2n1C1CCCC1
- inhibition [1]: 69%
- inhibition [2]: 28%
- inhibition [3]: 37%
- inhibition [4]: -5%
- inhibition [5]: Active
- inhibition [6]: 25%
- inhibition [7]: 19%
- inhibition [8]: 94%
- inhibition [9]: 11%
- inhibition [10]: -4%
- inhibition [11]: 32%
- inhibition [12]: 22%
- inhibition [13]: 33%
- inhibition [14]: 38%
- inhibition [15]: 9%
- inhibition [16]: 21%
- inhibition [17]: 29%
- inhibition [18]: 3%
- inhibition [19]: 11%
- inhibition [20]: 33%
- inhibition [21]: 6%
- inhibition [22]: -3%
